Data on 12 compounds can be found in ChEMBL document CHEMBL3734683, “Synthesis and pharmacological screening of a large library of 1,3,4-thiadiazolines as innovative therapeutic tools for the treatment of prostate cancer and melanoma” (2015).

Active and inactive are the calls of the source. The rule behind the calls is not given here.

Test [1] has as its system PC-3. The experiment in a line: Antiproliferative activity against human PC3 cells assessed as reduction in cell viability at 0.5 to 100 uM after 72 hrs by MTT assay. Type of test: functional, cell-based. Put shortly: (§1)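 Cells plated, compound added after 24 h (DMSO dilution into culture medium), in triplicate; after 72 h, MTT added for 4 h. Controls were cells in medium alone; blanks were medium-only wells. Viability expressed as percent of viable cells versus control, mean of at least three independent assays.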
A general note: Tetrazolium dyes change colour on reduction, which living cells bring about.

In test [2] the test system is SK-MEL-5. Put plainly: Antiproliferative activity against human SK-MEL-5 cells assessed as reduction in cell viability at 5 to 50 uM after 72 hrs by MTT assay. Format: functional, cell-based. Put shortly: as §1
Test [3] relates to SK-MEL-28. Put plainly: Antiproliferative activity against human SK-MEL-28 cells assessed as reduction in cell viability at 5 to 50 uM after 72 hrs by MTT assay. Format: functional, cell-based. Put shortly: as §1
Test [4] in a line: Cytotoxicity against human PC3 cells assessed as cell viability at 5 uM after 72 hrs by tryphan blue staining based microscopy (reference value: 95 to 98 %). Type of test: functional. The note with it: PC-3, 72 h, read-out: Activity.
For test [5], the system named is SK-MEL-28. The experiment in a line: Cell cycle arrest in human SK-MEL-28 cells assessed as accumulation at G2/M phase at 5 uM after 24 hrs by propidium iodide staining-based FACS analysis. Format: functional.
Test [6] concerns SK-MEL-28. The experiment in a line: Reduction in cyclin D1 mRNA expression in human SK-MEL-28 cells at 5 uM after 24 hrs by RT-PCR analysis relative to control.
Test [7] can be described thus: Cell cycle arrest in human PC3 cells assessed as accumulation at G2/M phase at 5 uM after 24 hrs by propidium iodide staining-based FACS analysis. Format: functional. As to conditions: PC-3. In general terms: A flow cytometer gives signals particle by particle.
Test [8] deals with SK-MEL-5. Put plainly: Cell cycle arrest in human SK-MEL-5 cells assessed as accumulation of cells with 4N DNA at 5 uM after 96 hrs by propidium iodide staining-based FACS analysis. Type of test: functional.
Test [9] has as its system SK-MEL-5. The experiment in a line: Reduction in cyclin D1 protein level in human SK-MEL-5 cells at 5 uM after 24 hrs by RT-PCR analysis relative to control. Type of test: functional, cell-based.
For test [10], the system named is SK-MEL-28. The experiment in a line: Cell cycle arrest in human SK-MEL-28 cells assessed as accumulation of cells with 4N DNA at 5 uM after 96 hrs by propidium iodide staining-based FACS analysis. Format: functional.
Test [11] deals with SK-MEL-5. Put plainly: Cell cycle arrest in human SK-MEL-5 cells assessed as accumulation at G2/M phase at 5 uM after 24 hrs by propidium iodide staining-based FACS analysis. Type of test: functional.
Test [12] concerns PC-3. Put plainly: Reduction in cyclin D1 protein level in human PC3 cells at 5 uM after 24 hrs by RT-PCR analysis relative to control. Format: functional, cell-based.
Test [13] is described as follows: Cell cycle arrest in human PC3 cells assessed as accumulation of cells with 4N DNA at 5 uM after 96 hrs by propidium iodide staining-based FACS analysis. Type of test: functional. The note with it: PC-3.
Test [14] is described as follows: Cytotoxicity against human PC3 cells assessed as cell viability at 100 nM after 72 hrs by tryphan blue staining-based microscopy (reference value: 95 to 98 %). Type of test: functional. As to conditions: PC-3, 72 h, read-out: Activity.

Consider `CC(=O)NC1=NN(C(C)=O)C(C)(c2ccccn2)S1` (stereo not given), for which the outcome in the test on PC-3 [1] was Active.

In the case of `CC1(c2ccccc2)SC(NC(=O)C(Cl)Cl)=NN1C(=O)C(Cl)Cl` (stereo not given), the result in the test on SK-MEL-5 [2], with SK-MEL-28 [3] and in the test with PC-3 [1] was Active.

As for `CC(=O)NC1=NN(C(C)=O)C(C)(c2ccc(OC(C)=O)cc2)S1` (stereo not given), in the test with PC-3 [1], the outcome was Active.

Take `CC(=O)NC1=NN(C(C)=O)C(C)(c2ccccc2)S1` (stereo not given): the viability at 5 µM in [4] came to 25%. Moreover, the outcome (with SK-MEL-5 [2]; in the test on SK-MEL-28 [5]; in the test on SK-MEL-28 [6]; with SK-MEL-28 [3]; with PC-3 [1]; in test [7]) was Active. Besides, the result (in the test with SK-MEL-5 [8]; with SK-MEL-5 [9]; in the test on SK-MEL-28 [10]; in the test on SK-MEL-5 [11]; in the test on PC-3 [12]; in test [13]) was Active.

For `CCC1(c2ccccc2)SC(NC(C)=O)=NN1C(C)=O` (stereo not given), the viability at 5 µM in test [4] amounted to 18%. In addition, the result (with SK-MEL-5 [2]; in the test with SK-MEL-28 [5]; with SK-MEL-28 [6]; in the test with SK-MEL-28 [3]; in the test on PC-3 [1]; in [7]) was Active. Moreover, the outcome (with SK-MEL-5 [8]; in the test on SK-MEL-5 [9]; in the test with SK-MEL-28 [10]; with SK-MEL-5 [11]; in the test on PC-3 [12]; in [13]) was Active.

Consider `CC(=O)NC1=NN(C(C)=O)C(C)(c2cccnc2)S1` (stereo not given), for which the outcome with SK-MEL-5 [2] and in the test with SK-MEL-28 [3] was Active.

Take `CCCCC1(CC)SC(NC(=O)CC)=NN1C(=O)CC` (stereo not given): the result in the test on PC-3 [1] was Active.

In the case of `CC(=O)NC1=NN(C(C)=O)C(C)(c2cccs2)S1` (stereo not given), the result in the test with PC-3 [1] was Active.

On to `CC(=O)O[C@@]12CO[C@@H]1C[C@H](O)[C@@]1(C)C(=O)[C@H](O)C3=C(C)[C@@H](OC(=O)[C@H](O)[C@@H](NC(=O)OC(C)(C)C)c4ccccc4)C[C@@](O)([C@@H](OC(=O)c4ccccc4)[C@H]21)C3(C)C` [DOCETAXEL ANHYDROUS], for which the viability at 0.1 µM in test [14] came out at 32%.

Take `CCC(=O)NC1=NN(C(=O)CC)C(CC)(c2ccccc2)S1` (stereo not given): the outcome in the test with PC-3 [1] was Active.

As to `C=CCCC1(C)SC(NC(=O)CC)=NN1C(=O)CC` (stereo not given), the result with SK-MEL-5 [2] and in the test on SK-MEL-28 [3] was Active.

Take `CC(=O)NC1=NN(C(C)=O)C(C)(c2cc(F)ccc2F)S1` (stereo not given): the result in the test with PC-3 [1] was Active.
